The list is not random: actives were taken first. Their share in the collection is about 2.5%.
TbHK1 inh – blocks Trypanosoma brucei hexokinase 1 activity; recombinant TbHK1, G6PDH-coupled NADH A340; inhibition, % at 10 µM; 0.11% of 220,000 active;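 active = inhibition of 50% or more in the single-dose primary screen; inactive = inhibition below 50%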
PfG6PD inh – PfG6PD (Plasmodium falciparum) enzyme inhibition. PfGluPho enzyme, NADPH resazurin-diaphorase fluorescence. inhibition, % at 20 µM. 0.78% of 350,000 active. AID 504690;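 active = inhibition reaching at least a set limit at 20 µM in the primary screen, cut at about 59% in these data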;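 note: 0% = DMSO wells with substrate and 100% = DMSO wells lacking glucose-6-phosphate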
EP2 antag – blocks the human prostaglandin E2 receptor EP2; P43116; C6 glioma cells expressing human EP2, cAMP TR-FRET; cells stimulated with saturating PGE2; inhibition, % at 25 µM; 0.52% of 260,000 active; AID 1422;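 active = percent inhibition above 40 after rounding to a whole number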;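 note: rat C6 glioma host cells with rolipram phosphodiesterase inhibitor present; the protocol text gives 20 µM as final concentration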
Target sequence (P43116 whole entry, looked up): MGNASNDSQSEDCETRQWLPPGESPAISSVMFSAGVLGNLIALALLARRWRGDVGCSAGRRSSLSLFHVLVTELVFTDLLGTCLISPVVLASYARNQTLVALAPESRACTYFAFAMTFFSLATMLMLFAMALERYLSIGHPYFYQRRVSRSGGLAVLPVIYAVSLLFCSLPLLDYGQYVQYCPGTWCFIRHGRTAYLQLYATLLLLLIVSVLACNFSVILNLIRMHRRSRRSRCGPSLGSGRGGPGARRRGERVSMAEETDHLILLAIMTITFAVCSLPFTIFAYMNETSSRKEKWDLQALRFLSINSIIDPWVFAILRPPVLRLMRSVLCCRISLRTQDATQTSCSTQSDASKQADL
HKDC1 inhibitor – blocks human hexokinase HKDC1 activity | Q2TB90 | recombinant HKDC1, G6PDH/diaphorase resazurin coupled fluorescence | inhibition, % at 20 µM | 0.16% of 340,000 active;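 active = inhibition above about 35% when tested at 20 µM, limit read from the data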;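 note: plate controls were DMSO wells with enzyme for no effect and DMSO wells lacking enzyme for full effect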
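Material – in-house recombinant HK5 (HKDC1) enzyme · Quantity – HKDC1 at 5 µg/mL · Buffer or medium – pH 8.0 Tris buffer with 10 mM MgCl2 · Reagent – glucose with 1 mM ATP · Dosing – single 20 µM dose · Times – reaction time 90 min, room temperature, protected from light · Technique – resorufin fluorescence at 613 nm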
PHOSPHO1 block – blocks human PHOSPHO1 phosphatase activity; recombinant PHOSPHO1, absorbance phosphatase assay; AID 1565; 1.1% of 290,000 active; Q8TCT1; inhibition, % at 13.3 µM; in the data active = inhibition above about 60%
Target sequence (Q8TCT1 whole entry, looked up): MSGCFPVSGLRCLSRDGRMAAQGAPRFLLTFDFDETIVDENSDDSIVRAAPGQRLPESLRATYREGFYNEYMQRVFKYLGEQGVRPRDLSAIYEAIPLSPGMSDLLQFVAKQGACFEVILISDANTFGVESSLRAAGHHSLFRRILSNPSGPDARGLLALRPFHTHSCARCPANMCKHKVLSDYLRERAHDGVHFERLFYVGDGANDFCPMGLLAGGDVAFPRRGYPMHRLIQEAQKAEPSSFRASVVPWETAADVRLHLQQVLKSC
EP2 mod – modulates human prostaglandin E2 receptor EP2 signaling | AID 940 | 0.83% of 260,000 active | EP2-expressing cells, cAMP HTRF FRET, PGE2 co-stimulation | induction, % at 25 µM | P43116;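 active = compounds whose cAMP rise, as percent of the full-agonist control response, exceeds 60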;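 note: rat C6 glioma line stably carrying human EP2 under a CMV promoter; the protocol text gives 20 µM as final concentration; 100% = response of wells given 1 µM PGE2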
HKDC1 act conf – HKDC1 (human) activation, single-dose confirmed; recombinant HKDC1, G6PDH/diaphorase resazurin fluorescence; active compounds read low; inhibition, % at 20 µM; 14% of 740 active; shares compounds with HKDC1 inhibitor;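 active = inhibition at or below a set negative limit, negative inhibition meaning the enzyme was activated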
* marks the source's active call; other numbers are inactive results.

For COC(=O)c1sc(NC(=O)CSc2nc3c(c(=O)n(C)c(=O)n3C)n2C)nc1C the results were EP2 antag 7 and EP2 mod -9.
Screening CCCCC(CC)CN=C(N)NC(N)=NCCCCCCN=C(N)NC(N)=NCC(CC)CCCC (stereo not given) returned PfG6PD inh 41, EP2 antag 71*, HKDC1 inhibitor 42*, EP2 mod -15 and HKDC1 act conf 46.
For CCOc1ccc(CCNC(=O)c2ccc3c(=O)[nH]c4c(C(=O)NC(C)C)sc(=S)n4c3c2)cc1 the results were PfG6PD inh 4, HKDC1 inhibitor 41*, PHOSPHO1 block 37 and HKDC1 act conf 26.
Screening Cc1ccc(S(=O)(=O)N(C(=O)c2ccco2)c2cc3sc(=O)oc3c3ccccc23)cc1 returned TbHK1 inh 20, PfG6PD inh 54, EP2 antag 7, HKDC1 inhibitor 37*, PHOSPHO1 block -2, EP2 mod 32 and HKDC1 act conf -5.
CCOC(=O)C1=C(C)Nc2ncnn2C1c1ccccc1C(F)(F)F (stereo not given) was read as EP2 antag 6 and EP2 mod 10.
COP(=O)(OC)c1ccc(NCc2cc(O)ccc2O)cc1 was read as PfG6PD inh 49, HKDC1 inhibitor 43* and HKDC1 act conf 53.
For COc1ccc(OC)c(NC(=O)C2CCCN(c3nccc(C)n3)C2)c1 (stereo not given) the results were EP2 antag 9 and EP2 mod -7.
`COc1ccc(Cl)cc1NC(=O)CSc1nnc2c(n1)[nH]c1ccccc12` gave EP2 antag 18 and EP2 mod -35.
Screening CCOC(=O)/C=C(\C)Sc1cc(O)c2ccccc2c1O returned TbHK1 inh -6, PfG6PD inh 108*, EP2 antag 69*, HKDC1 inhibitor 57*, PHOSPHO1 block 42, EP2 mod -52 and HKDC1 act conf 54.
CC1CCCN(C(=O)COC(=O)c2cc([N+](=O)[O-])ccc2N2CCOCC2)C1 (stereo not given) was read as PfG6PD inh 12, HKDC1 inhibitor 41* and HKDC1 act conf -20.
`O=c1cc(O)c2sc(Nc3ccc(F)c(Cl)c3)nc2[nH]1` gave TbHK1 inh 10, PfG6PD inh 17, EP2 antag 6, HKDC1 inhibitor 46*, PHOSPHO1 block -23, EP2 mod -29 and HKDC1 act conf -20.
Cc1ccc(NC2c3ncccc3C(=O)N2c2ccccc2C)cc1C (stereo not given) was read as TbHK1 inh -10, PfG6PD inh 29, EP2 antag 5, HKDC1 inhibitor 56*, PHOSPHO1 block 86*, EP2 mod -3 and HKDC1 act conf 36.
For COc1ccc(-n2cccc2/C=C2\C(=N)N3N=C(c4ccco4)SC3=NC2=O)cc1 the results were TbHK1 inh -1, PfG6PD inh -13, EP2 antag 6, HKDC1 inhibitor 35*, PHOSPHO1 block -86, EP2 mod -15 and HKDC1 act conf -9.
`COc1ccc(N2CCN(C(=O)CN(c3cccc(Br)c3)S(C)(=O)=O)CC2)cc1` gave TbHK1 inh 3, PfG6PD inh -1, EP2 antag 6, HKDC1 inhibitor -7, PHOSPHO1 block -29 and EP2 mod -38.
Screening COc1ccccc1CNC(=O)Cn1nc(C)n2c(cc3ccsc32)c1=O returned EP2 mod -3.
`COc1ccc(-c2nc3c(c(=O)n(C)c(=O)n3C)n2CC2CC(c3ccccc3)=NO2)cc1OC` (stereo not given) gave TbHK1 inh -21, PfG6PD inh -51, EP2 antag 28, HKDC1 inhibitor -48 and HKDC1 act conf -33*.
For Oc1ccc(/C=N/Nc2ncc(Br)cn2)c(O)c1 the results were TbHK1 inh -35, PfG6PD inh 5, EP2 antag 11, HKDC1 inhibitor 39*, PHOSPHO1 block -7, EP2 mod 27 and HKDC1 act conf 45.
`C/C(=N\Nc1ccc(F)cc1F)c1ccccc1O` gave TbHK1 inh -2, PfG6PD inh 22, EP2 antag 14, HKDC1 inhibitor 3, PHOSPHO1 block -64 and EP2 mod -44.
COc1ccc(N2CCN(C(=O)CSc3nnc4c(C)cc5cc(C)ccc5n34)CC2)cc1 was read as TbHK1 inh -5, PfG6PD inh 38, HKDC1 inhibitor 21, PHOSPHO1 block 6 and EP2 mod 24.
For C=CCn1c(NC2CCCCC2)nc2c1c(=O)n(C)c(=O)n2C the results were EP2 antag 5 and EP2 mod 2.
`O=C(N1CCc2nc(N3CCCC3)[nH]c(=O)c2C1)N(c1ccccc1)c1ccccc1` gave EP2 antag 9 and EP2 mod 3.
CCN(CC)CC(C)(C)COC(=O)c1cc2cc(C)ccc2o1 was read as EP2 antag 11 and EP2 mod -26.
`CC(NC(=O)Cc1ccccc1F)c1nc(-c2cccnc2)n[nH]1` (stereo not given) gave EP2 antag 0 and EP2 mod -30.
For O=C1NC(=S)S/C1=C\c1cc(I)cc(I)c1O the results were EP2 antag 11 and EP2 mod -101.
For COc1cc(CN[C@@H]2CCC(=O)N[C@H]2c2cc(F)cc(F)c2)ccc1OCC(N)=O the results were EP2 antag 7 and EP2 mod 10.
`CCOC(=O)c1c(C)oc2c1c(C(c1cccnc1)N1CCN(C)CC1)c(O)c1ccccc12` (stereo not given) gave PHOSPHO1 block -25.
COc1ccc(C2=CC3=C(Br)C(=O)C(C)(OC(=O)c4cccs4)C(=O)C3=CO2)cc1 (stereo not given) was read as PfG6PD inh 13, EP2 antag 13, HKDC1 inhibitor 50* and HKDC1 act conf 4.
`CCN1CCCC1CN(Cc1cc2cc(C)ccc2[nH]c1=O)C(=O)Nc1ccc(F)cc1` (stereo not given) gave EP2 antag 12 and EP2 mod -19.
Screening COc1ccc2nc(SCC(=O)Nc3cc(C)cc(C)c3)c(C#N)cc2c1 returned EP2 antag 11 and EP2 mod 44.

Bioassay records from PubChem.
